Test results from ChEMBL document CHEMBL2074454, “Characterisation of human monocarboxylate transporter 4 substantiates its role in lactic acid efflux from skeletal muscle” (J Physiol, 2000).

T1: Monocarboxylate transporter 4 (Homo sapiens, UniProt O15427)
T1 sequence (O15427 whole entry): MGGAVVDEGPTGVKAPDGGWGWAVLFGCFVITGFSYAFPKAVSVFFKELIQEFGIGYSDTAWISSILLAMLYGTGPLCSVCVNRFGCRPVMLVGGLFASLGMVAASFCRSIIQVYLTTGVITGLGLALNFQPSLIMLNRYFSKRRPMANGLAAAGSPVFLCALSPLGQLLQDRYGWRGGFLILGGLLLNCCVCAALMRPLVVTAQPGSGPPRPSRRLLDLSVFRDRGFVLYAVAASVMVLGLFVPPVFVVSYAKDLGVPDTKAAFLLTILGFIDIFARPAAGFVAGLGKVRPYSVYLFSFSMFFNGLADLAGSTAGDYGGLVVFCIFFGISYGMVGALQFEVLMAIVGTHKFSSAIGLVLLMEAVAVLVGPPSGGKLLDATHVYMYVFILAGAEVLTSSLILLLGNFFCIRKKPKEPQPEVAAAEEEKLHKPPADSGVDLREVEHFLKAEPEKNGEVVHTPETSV

T2: Monocarboxylate transporter 4 (Homo sapiens) (UniProt O15427)
T2 sequence (whole entry): T1 sequence (O15427 whole entry)

B1: Monocarboxylate transporter 4 (Homo sapiens), O15427 (protein)
chain: T1 sequence (O15427 whole entry)

Columns and labels:
[1] = target: T1, Monocarboxylate transporter 4; assay: TP_TRANSPORTER: inhibition of L-Lactate uptake (L-Lactate:30mM) in Xenopus laevis oocytes; type: functional, cell-based, Oocyte
Method in brief: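 Human MCT4 cRNA (12 ng) injected into collagenase-treated stage V–VI oocytes, cultured 48–72 h at 18°C. Oocytes loaded with 5 μM BCECF-AM, 30 min, room temperature. Single oocyte superfused in uptake buffer pH 7.4 (NaCl isosmotically replaced). Inhibitor added simultaneously with 30 mM L-lactate at increasing concentrations. Initial acidification rate from first-order fit, as % of uninhibited rate. K0.5 from non-competitive fit, n=4–5 oocytes.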

[2] = target: T2, Monocarboxylate transporter 4 (Homo sapiens); assay: (§1) TP_TRANSPORTER: uptake in Xenopus laevis oocytes; type: functional, cell-based; settings: Oocyte
Method in brief: (§2)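 Stage V–VI oocytes were injected with 12 ng MCT4 or MCT1 cRNA and kept in Barth's medium at 18°C. They were assayed 48–72 h later after loading with 5 μM BCECF-AM (30 min, room temperature, pH 7.4 buffer). Single oocytes were superfused with monocarboxylate Na salt (isosmotic NaCl replacement). Initial acidification rate came from a first-order fit, normalised to L-lactate on the same oocyte, then Michaelis–Menten regression.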

[3] = substrate: O=C(O)CCCl; assay: as §1; type: functional, cell-based; settings: Oocyte; method in brief: as §2
[4] = substrate: CCC(=O)C(=O)O; assay: as §1; type: functional, cell-based; settings: Oocyte; method in brief: as §2
[5] = substrate: CCC(O)C(=O)O; assay: as §1; type: functional, cell-based; settings: Oocyte; method in brief: as §2
[6] = substrate: CC(C)CC(=O)C(=O)O; assay: as §1; type: functional, cell-based; settings: Oocyte; method in brief: as §2
[7] = substrate: CC(O)C(=O)[O-].[Na+]; assay: as §1; type: functional, cell-based; settings: Oocyte; method in brief: as §2
[8] = substrate: COC(=O)[C@H](C)Cl; assay: as §1; type: functional, cell-based; settings: Oocyte; method in brief: as §2

Molecule | IC50 [1] [µM] | Activity [2] | further results
N#C/C(=C\c1ccc(O)cc1)C(=O)O [alpha-CYANO-4-HYDROXYCINNAMIC ACID] | 991 | – | –
O=CC(=O)O | – | is not a substrate [-] | –
NC(=O)C(=O)O | – | is not a substrate [-] | –
O=C(O)C(=O)Cc1ccccc1 | – | is not a substrate [-] | –
O=C[O-].[Na+] | – | is not a substrate [-] | –
p-Chloromercuribenzenesulfonate | – | – | IC50 ([1]; oocyte): 21 µM
O=C(O)CCCO | – | is not a substrate [-] | –
O=C(CCc1ccc(O)cc1)c1c(O)cc(O)cc1O [PHLORETIN] | 41 | – | –
CC(C)Cn1c(=O)n(C)c(=O)c2[nH]cnc21 [ISOBUTYLMETHYLXANTHINE] | 970 | – | –
O=C(O)c1cc([N+](=O)[O-])ccc1NCCCc1ccccc1 [5-NITRO-2-PHENYLPROPYLAMINOBENZOIC ACID [NPPB]] | 240 | – | –
O=C(O)O | – | is not a substrate [-] | –
B1 | – | – | Km [3]: 51 mM; Km [4]: 57 mM; Km [5]: 56 mM; Km [6]: 95 mM; Km [7]: 28 mM; Km [8]: 46 mM
